This is an account of results in ChEMBL document CHEMBL1926558, “Searching for the Multi-Target-Directed Ligands against Alzheimer's disease: discovery of quinoxaline-based hybrid compounds with AChE, H₃R and BACE 1 inhibitory activities” (Bioorg Med Chem, 2011).

SMILES strings stand for the structures. Where “and” joins values, the source holds several entries; their conditions need not be identical. Identical values can stand only once. Calls of active or inactive are those of the source. The calls are words filed in the database; no cut-off is given here.

The target of assay [1] is T1, Acetylcholinesterase (Rattus norvegicus, UniProt P37136).
T1 sequence (P37136 whole entry): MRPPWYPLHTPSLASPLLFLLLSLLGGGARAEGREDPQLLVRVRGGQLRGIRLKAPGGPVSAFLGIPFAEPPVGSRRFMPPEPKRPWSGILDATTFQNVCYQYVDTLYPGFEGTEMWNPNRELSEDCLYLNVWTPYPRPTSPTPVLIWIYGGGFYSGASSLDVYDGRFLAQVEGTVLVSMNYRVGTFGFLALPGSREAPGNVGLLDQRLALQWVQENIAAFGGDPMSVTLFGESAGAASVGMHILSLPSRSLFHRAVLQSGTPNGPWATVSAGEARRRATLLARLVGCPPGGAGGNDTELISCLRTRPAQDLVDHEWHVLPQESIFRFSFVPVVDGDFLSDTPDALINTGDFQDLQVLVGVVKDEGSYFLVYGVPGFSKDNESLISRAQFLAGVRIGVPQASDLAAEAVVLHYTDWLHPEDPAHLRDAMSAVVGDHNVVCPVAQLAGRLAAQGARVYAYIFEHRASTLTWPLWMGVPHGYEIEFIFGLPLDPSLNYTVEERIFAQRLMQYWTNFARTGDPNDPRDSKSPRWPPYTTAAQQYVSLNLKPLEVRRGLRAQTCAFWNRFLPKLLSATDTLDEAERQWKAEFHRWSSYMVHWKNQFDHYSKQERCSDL
In words: Inhibition of AChE in rat cortex homogenates using acetylthiocholine iodide as substrate after 15 mins by Ellman's method.

The target of assay [2] is T2, Histamine H3 receptor (Homo sapiens, UniProt Q9Y5N1). In words: Antagonist activity at histamine H3 receptor expressed in HEK293 cells co-transfected with pCRE-Luc gene assessed as inhibition of forskolin/histamine-induced cAMP accumulation after 5 hrs by luciferase reporter gene assay. The format is functional, cell-based.
T2 sequence (Q9Y5N1 whole entry): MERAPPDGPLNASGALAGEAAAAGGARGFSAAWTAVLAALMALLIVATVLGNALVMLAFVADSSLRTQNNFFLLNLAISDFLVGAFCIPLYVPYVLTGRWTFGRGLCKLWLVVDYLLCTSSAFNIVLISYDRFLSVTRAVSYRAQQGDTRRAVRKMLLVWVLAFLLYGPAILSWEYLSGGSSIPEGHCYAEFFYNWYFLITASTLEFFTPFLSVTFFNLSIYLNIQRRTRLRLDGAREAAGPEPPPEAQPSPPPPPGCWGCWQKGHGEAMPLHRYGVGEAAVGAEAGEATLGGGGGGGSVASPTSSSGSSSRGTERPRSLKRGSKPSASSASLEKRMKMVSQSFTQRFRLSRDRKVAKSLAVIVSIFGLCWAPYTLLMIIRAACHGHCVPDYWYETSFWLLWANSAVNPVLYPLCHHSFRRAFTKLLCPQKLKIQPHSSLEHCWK
The target of assay [3] is T2, Histamine H3 receptor. The assay can be described thus: Inverse agonist activity at histamine H3 receptor expressed in HEK293 cells co-transfected with pCRE-Luc gene assessed as inhibition of forskolin/histamine-induced cAMP accumulation after 5 hrs by luciferase reporter gene assay. The format is functional, cell-based. In general terms: cAMP levels reflect the balance of adenylyl cyclase and phosphodiesterase activity.

Assay [4] concerns the target Histamine H1 receptor (Homo sapiens) (UniProt P35367). The assay can be described thus: Antagonist activity at histamine H1 receptor expressed in HEK293 cells co-transfected with pCRE-Luc gene assessed as inhibition of forskolin/histamine-induced cAMP accumulation at 1 uM after 5 hrs by luciferase reporter gene assay. The format is functional, cell-based. In a few lines: (§1)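 HEK-293 cells stably expressing H1R or H2R were grown in DMEM with 10% FBS and penicillin/streptomycin at 37 °C under 5% CO2. Transfectants were selected with 800 µg/mL G418. cAMP accumulation was induced by 1 µM histamine with test compound present and read out by CRE-luciferase transcription.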

Assay [5] concerns the target Histamine H2 receptor (Homo sapiens) (UniProt P25021). The assay can be described thus: Antagonist activity at histamine H2 receptor expressed in HEK293 cells co-transfected with pCRE-Luc gene assessed as inhibition of forskolin/histamine-induced cAMP accumulation at 1 uM after 5 hrs by luciferase reporter gene assay. Format: functional, cell-based. In a few lines:
as §1

The target in assay [6] is T3, Histamine H4 receptor (Homo sapiens, UniProt Q9H3N8). The assay can be described thus: Antagonist activity at histamine H4 receptor expressed in HEK293 cells co-transfected with pCRE-Luc gene assessed as inhibition of forskolin/histamine-induced cAMP accumulation at 1 uM after 5 hrs by luciferase reporter gene assay. The format is functional, cell-based.
T3 sequence (Q9H3N8 whole entry): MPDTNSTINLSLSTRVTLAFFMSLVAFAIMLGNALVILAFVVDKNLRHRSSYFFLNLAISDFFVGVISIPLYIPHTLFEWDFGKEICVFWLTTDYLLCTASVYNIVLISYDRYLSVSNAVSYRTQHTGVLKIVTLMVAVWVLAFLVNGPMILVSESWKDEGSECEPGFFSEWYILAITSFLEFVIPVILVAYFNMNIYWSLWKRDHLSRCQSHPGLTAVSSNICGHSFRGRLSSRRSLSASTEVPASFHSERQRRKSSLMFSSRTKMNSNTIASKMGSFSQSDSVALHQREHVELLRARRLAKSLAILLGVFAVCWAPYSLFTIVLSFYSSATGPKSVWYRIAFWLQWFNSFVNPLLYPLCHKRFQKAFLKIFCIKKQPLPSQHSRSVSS
Assay [7] deals with T2, Histamine H3 receptor. In words: Antagonist activity at histamine H3 receptor expressed in HEK293 cells co-transfected with pCRE-Luc gene assessed as inhibition of forskolin/histamine-induced cAMP accumulation at 1 uM after 5 hrs by luciferase reporter gene assay. The format is functional, cell-based.
Assay [8] concerns the target T3, Histamine H4 receptor. The assay can be described thus: Antagonist activity at histamine H4 receptor expressed in HEK293 cells co-transfected with pCRE-Luc gene assessed as inhibition of forskolin/histamine-induced cAMP accumulation after 5 hrs by luciferase reporter gene assay. Format: functional, cell-based.
The target in assay [9] is Acetylcholinesterase (Homo sapiens, UniProt P22303).
Chain of Acetylcholinesterase (Homo sapiens, UniProt P22303) (P22303 whole entry): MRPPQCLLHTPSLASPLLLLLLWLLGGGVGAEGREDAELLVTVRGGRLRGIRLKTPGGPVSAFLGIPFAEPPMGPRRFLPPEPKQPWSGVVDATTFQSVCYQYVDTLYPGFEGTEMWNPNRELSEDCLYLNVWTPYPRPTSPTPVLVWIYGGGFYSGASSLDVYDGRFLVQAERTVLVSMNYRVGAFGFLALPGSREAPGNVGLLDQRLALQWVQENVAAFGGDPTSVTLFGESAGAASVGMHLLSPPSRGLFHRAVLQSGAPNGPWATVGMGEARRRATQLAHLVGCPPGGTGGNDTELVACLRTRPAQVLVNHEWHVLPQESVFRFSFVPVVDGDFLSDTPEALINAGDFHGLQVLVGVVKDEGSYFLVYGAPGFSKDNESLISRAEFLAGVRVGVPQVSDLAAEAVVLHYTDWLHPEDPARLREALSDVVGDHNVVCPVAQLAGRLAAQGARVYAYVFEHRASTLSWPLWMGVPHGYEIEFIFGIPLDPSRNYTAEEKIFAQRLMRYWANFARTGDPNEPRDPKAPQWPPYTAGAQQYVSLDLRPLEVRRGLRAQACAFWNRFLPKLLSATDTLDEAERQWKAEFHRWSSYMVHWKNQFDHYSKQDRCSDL

Chain of Histamine H2 receptor (Homo sapiens) (P25021 whole entry): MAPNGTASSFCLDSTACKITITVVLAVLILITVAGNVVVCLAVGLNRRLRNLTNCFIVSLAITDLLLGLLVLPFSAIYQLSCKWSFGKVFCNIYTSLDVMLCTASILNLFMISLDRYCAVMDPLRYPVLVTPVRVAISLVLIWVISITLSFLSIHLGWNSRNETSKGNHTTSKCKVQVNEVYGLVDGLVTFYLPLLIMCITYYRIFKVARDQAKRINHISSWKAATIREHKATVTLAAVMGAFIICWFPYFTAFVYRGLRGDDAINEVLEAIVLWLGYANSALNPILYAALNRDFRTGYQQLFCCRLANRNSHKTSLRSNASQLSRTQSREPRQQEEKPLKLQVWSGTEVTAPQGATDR
Chain of Histamine H1 receptor (Homo sapiens) (P35367 whole entry): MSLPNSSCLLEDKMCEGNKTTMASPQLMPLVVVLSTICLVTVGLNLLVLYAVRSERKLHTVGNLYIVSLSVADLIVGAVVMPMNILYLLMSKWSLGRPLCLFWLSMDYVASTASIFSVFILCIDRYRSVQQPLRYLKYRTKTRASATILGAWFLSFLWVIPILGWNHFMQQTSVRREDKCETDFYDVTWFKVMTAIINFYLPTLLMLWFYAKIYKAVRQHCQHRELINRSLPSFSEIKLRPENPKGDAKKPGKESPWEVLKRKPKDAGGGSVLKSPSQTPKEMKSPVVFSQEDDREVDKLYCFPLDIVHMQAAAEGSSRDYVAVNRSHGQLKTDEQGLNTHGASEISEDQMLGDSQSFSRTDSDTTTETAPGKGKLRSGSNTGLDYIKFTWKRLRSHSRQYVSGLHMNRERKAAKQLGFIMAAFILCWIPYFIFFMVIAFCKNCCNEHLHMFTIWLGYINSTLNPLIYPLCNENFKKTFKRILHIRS

In the case of `CCN(CC)Cc1ccc(OCCNc2nc3ccccc3nc2N)cc1`, the IC50 was 3870 nM on Acetylcholinesterase [1] (read-out: IC50), 182 nM at Histamine H3 receptor [2] and “Not Active” at Histamine H3 receptor [3] (hek293). The inhibition entry in assay [4] and in assay [5] was “inactive” in each case. Besides, the inhibition entry at Histamine H4 receptor [6] is “Active”.

In the case of `Nc1nc2ccccc2nc1NC(=O)C1CCN(Cc2ccccc2)CC1`, the IC50 result against Acetylcholinesterase [1] and on Histamine H3 receptor [3] (hek293) was “Not Active” in each case.

As for `Nc1nc2ccccc2nc1NCCCOc1ccc(CN2CCCCC2)cc1`, the IC50 was 1930 nM on Acetylcholinesterase [1] (read-out: IC50) and “Not Active” at Histamine H3 receptor [3] (hek293).

As to `Cl.Nc1nc2ccccc2nc1NC(=O)c1ccc(CN2CCCC2)cc1`, the IC50 result on Acetylcholinesterase [1] and on Histamine H3 receptor [3] (hek293) was “Not Active” in each case. For the same compound, the inhibition on Histamine H3 receptor [7] was 0.8%.

As for `Nc1nc2ccccc2nc1NC(=O)c1ccc(CN2CCCCC2)cc1` [listing 1 of 3 here], the inhibition on Histamine H3 receptor [7] is 74.4% and 65.3%. In addition, the inhibition entry in [4] and in assay [5] was “inactive” in each case. The inhibition result at Histamine H4 receptor [6] was “Active”.

Take `Nc1nc2ccccc2nc1C(=O)Nc1ccc(CN2CCCC2)cc1`: the IC50 stood at 1500 nM on Acetylcholinesterase [1] (read-out: IC50), 260 nM at Histamine H3 receptor [2] and 378 nM on Histamine H3 receptor [3] (read-out: IC50). Further, the inhibition on Histamine H3 receptor [7] amounted to 72.8%. Moreover, the inhibition entry in assay [4] and in assay [5] was “inactive” each time. Besides, the inhibition entry at Histamine H4 receptor [6] is “Active”.

Turning to `Nc1nc2ccccc2nc1/N=C/c1ccc(CN2CCCCC2)cc1`, the IC50 on Acetylcholinesterase [1] (read-out: IC50) was 748 nM; on Histamine H3 receptor [3] (hek293), “Not Active”.

As for `Nc1nc2ccccc2nc1NC(=O)c1ccc(CN2CCCCC2)cc1` [listing 2 of 3 here], the IC50 at Acetylcholinesterase [1] (read-out: IC50) was 313 nM; at Histamine H3 receptor [2], 511 nM; on Histamine H3 receptor [3] (read-out: IC50) it was 171 nM; at Histamine H4 receptor [8] (hek293), above 10000 nM.

For `S=C(NC1CCCCC1)N1CCC(c2cnc[nH]2)CC1` [THIOPERAMIDE], on Histamine H3 receptor [3] (hek293), the IC50 entry is “Not Active”. The inhibition result in assay [4] and in [5] was “inactive” each time.

On to `CN1CCN(Cc2ccc(OCCNc3nc4ccccc4nc3N)cc2)CC1`, for which the IC50 result against Acetylcholinesterase [1] and on Histamine H3 receptor [3] (hek293) was “Not Active” in each case.

As for `Nc1nc2ccccc2nc1CNc1ccc(CN2CCCCC2)cc1`, the IC50 result is “Not Active” against Acetylcholinesterase [1], 130 nM on Histamine H3 receptor [2] and “Not Active” on Histamine H3 receptor [3] (hek293). The inhibition result in assay [4] and in assay [5] was “inactive” each time. In addition, the inhibition result on Histamine H4 receptor [6] was “Active”.

On to `Nc1nc2ccccc2nc1NCc1ccc(CN2CCCCC2)cc1`, for which the IC50 at Acetylcholinesterase [1] (read-out: IC50) is 476 nM; on Histamine H3 receptor [3] (hek293), “Not Active”.

In the case of `Nc1nc2ccccc2nc1NC(=O)c1ccc(CN2CCCCC2)cc1` [listing 3 of 3 here], the IC50 on Acetylcholinesterase [1] (read-out: IC50) was 483 nM; on Histamine H3 receptor [2], 280 nM; on Histamine H3 receptor [3] (read-out: IC50) it was 189 nM; on Histamine H4 receptor [8] it was above 10000 nM.

On to `COc1cc2c(cc1OC)C(=O)C(Oc1ccc(CN3CCCC3)cc1)C2` (stereo not given), for which, at Acetylcholinesterase [9], half-maximal inhibition (IC50) required 50 nM.

With `Nc1nc2ccccc2nc1NCC(=O)Nc1ccc(CN2CCCC2)cc1`, the IC50 was 1170 nM at Acetylcholinesterase [1] (read-out: IC50) and “Not Active” on Histamine H3 receptor [3] (hek293).

For `Nc1nc2ccccc2nc1NCC(=O)NC1CCN(Cc2ccccc2)CC1`, the concentration for half-maximal inhibition (IC50) was 1330 nM at Acetylcholinesterase [1] (read-out: IC50) and “Not Active” at Histamine H3 receptor [3] (hek293). Further, the inhibition at Histamine H3 receptor [7] came to 4.5%.

On to `Nc1nc2ccccc2nc1C(=O)NC1CCN(Cc2ccccc2)CC1`, for which the IC50 entry at Acetylcholinesterase [1] and at Histamine H3 receptor [3] (hek293) was “Not Active” each time.

Turning to `Nc1nc2ccccc2nc1NCCOc1ccc(CN2CCCCC2)cc1`, the IC50 at Acetylcholinesterase [1] (read-out: IC50) is 1600 nM; on Histamine H3 receptor [2], 52.4 nM; at Histamine H3 receptor [3] (hek293), “Not Active”. The inhibition entry in assay [4] and in assay [5] was “inactive” throughout. Besides, the inhibition entry on Histamine H4 receptor [6] was “Active”.

Consider `Nc1nc2ccccc2nc1C(=O)Nc1ccc(CN2CCCCC2)cc1`, for which the IC50 was 892 nM at Acetylcholinesterase [1] (read-out: IC50) and “Not Active” at Histamine H3 receptor [3] (hek293).

As to `Nc1nc2ccccc2nc1NCC(=O)Nc1ccc(CN2CCCCC2)cc1`, the IC50 is 1160 nM at Acetylcholinesterase [1] (read-out: IC50) and “Not Active” on Histamine H3 receptor [3] (hek293).

As a reminder, the IC50 is the concentration at which inhibition is half-maximal. Usually inhibition stands for the change of the read-out against control, counted positive when it falls.
